Assay results published in ChEMBL document CHEMBL5252669, “Semisynthetic blasticidin S ester derivatives show enhanced antibiotic activity” (RSC Med Chem, 2023).
In brackets after ≈: the same amount, converted by molar mass. Activity calls are given as the source filed them. No cut-off for these calls is given here.

Assays:
Saccharomyces cerevisiae = test: Antifungal activity against Saccharomyces cerevisiae incubated for 16 hrs by broth microdilution method; format: functional
[1] = Selectivity index, ratio of CC50 for human MRC5 cells to IC50 for Enterococcus faecalis ATCC 29212; format: toxicity; conditions: read-out: Ratio CC50/IC50
[2] = Selectivity index, ratio of CC50 for human MRC5 cells to IC50 for methicillin resistant Staphylococcus aureus; format: toxicity; conditions: read-out: Ratio CC50/IC50
Klebsiella pneumoniae = test: Antibacterial activity against Klebsiella pneumoniae ATCC 29665 incubated for 16 hrs by broth microdilution method; format: functional, organism-based; conditions: for IC50: ATCC 29665, 16 h; for MIC: ATCC 29665, time 16 hrs
Staphylococcus aureus [3] = test: Antibacterial activity against NorA deleted Staphylococcus aureus incubated for 16 hrs by broth microdilution method; format: functional, organism-based; conditions: for IC50: 16 h; for MIC: time 16 hrs
Method in brief: (§1)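 Cation-adjusted Mueller-Hinton broth microdilution. Overnight cultures from single colonies were diluted to OD600 0.004. Final compound range was 256–2 μg mL−1 in 1:1 methanol/water vehicle, with doxycycline and vehicle controls. Plates were incubated 16 h at 37 °C. OD600 was normalized to controls, and MIC was the lowest concentration inhibiting >90% growth. Two biological replicates in duplicate; reported as a range.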

Acinetobacter baumannii = test: Antibacterial activity against Acinetobacter baumannii ATCC 17978 incubated for 16 hrs by broth microdilution method; format: functional, organism-based; conditions: for IC50: ATCC 17978, 16 h; for MIC: ATCC 17978, time 16 hrs
[4] = Selectivity index, ratio of CC50 for human MRC5 cells to IC50 for Acinetobacter baumannii ATCC 17978; format: toxicity; conditions: read-out: Ratio CC50/IC50
Staphylococcus aureus [5] = test: Antibacterial activity against methicillin resistant Staphylococcus aureus ATCC 43300 incubated for 16 hrs by broth microdilution method; format: functional, organism-based; conditions: for IC50: ATCC 43300, 16 h; for MIC: ATCC 43300, time 16 hrs; method in brief: as §1
Enterococcus [6] = test: Antibacterial activity against vancomycin-resistant Enterococcus incubated for 20 hrs by broth microdilution method
[7] = Selectivity index, ratio of CC50 for human MRC5 cells to IC50 for Staphylococcus aureus; format: toxicity; conditions: read-out: Ratio CC50/IC50
Pseudomonas aeruginosa = test: Antibacterial activity against MexAB-OprM deleted Pseudomonas aeruginosa incubated for 16 hrs by broth microdilution method; format: functional, organism-based; conditions: for IC50: 16 h; for MIC: time 16 hrs
[8] = Cytotoxicity against human MRC5 cells incubated for 24 hrs by MTS assay; format: toxicity, cell-based
Method in brief: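 MRC-5 lung fibroblasts seeded 5000 per well; medium replaced with compound 16–192 μg mL−1 or matching 1:1 methanol:water vehicle; 24 h, then MTS 3–4 h; absorbance 490 nm; viability relative to untreated cells, normalized to vehicle; CC50 from two independent assays in duplicate, mean ± SD.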

[9] = Selectivity index, ratio of CC50 for human MRC5 cells to IC50 for Klebsiella pneumoniae ATCC 29665; format: toxicity; conditions: read-out: Ratio CC50/IC50
[10] = Selectivity index, ratio of CC50 for human MRC5 cells to IC50 for vancomycin-resistant Enterococcus; format: toxicity; conditions: read-out: Ratio CC50/IC50
Staphylococcus aureus [11] = test: Antibacterial activity against wild type Staphylococcus aureus 8810 incubated for 16 hrs by broth microdilution method; format: functional, organism-based; conditions: for IC50: Staphylococcus aureus, 8810, 16 h; for MIC: Staphylococcus aureus, 8810, time 16 hrs; method in brief: as §1
Enterococcus faecalis [12] = test: Antibacterial activity against Enterococcus faecalis ATCC 29212 incubated for 20 hrs by broth microdilution method; conditions: ATCC 29212, 20 h
[13] = Selectivity index, ratio of CC50 for human MRC5 cells to IC50 for NorA deleted Staphylococcus aureus; format: toxicity; conditions: read-out: Ratio CC50/IC50
Candida albicans [14] = test: Antifungal activity against Candida albicans incubated for 16 hrs by broth microdilution method; format: functional
[15] = Selectivity index, ratio of CC50 for human MRC5 cells to IC50 for MexAB-OprM deleted Pseudomonas aeruginosa; format: toxicity; conditions: read-out: Ratio CC50/IC50
Enterococcus [16] = test: Antibacterial activity against vancomycin-resistant Enterococcus assessed as zone of inhibition incubated for 18 hrs by spot on lawn assay; format: functional, organism-based
Method in brief: (§2)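 Spot-on-lawn assay. Plates of 1.5% agar in LB were overlaid with 0.7% LB agar seeded with overnight culture at 0.01 OD600. Aqueous 5 mg mL−1 solutions were spotted at 35, 25, 10 and 5 μg, with a 1:1 water/methanol vehicle spot. After 18 h at 37 °C, inhibition zone diameters were measured with a ruler.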

Staphylococcus aureus [17] = test: Antibacterial activity against methicillin resistant Staphylococcus aureus assessed as zone of inhibition incubated for 18 hrs by spot on lawn assay; format: functional, organism-based; method in brief: as §2
Staphylococcus aureus [18] = test: Antibacterial activity against NorA deleted Staphylococcus aureus assessed as zone of inhibition incubated for 18 hrs by spot on lawn assay; format: functional, organism-based
Method in brief: (§3)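 Overnight LB cultures diluted to OD600 0.01 in 0.7% LB top agar, overlaid on 1.5% LB agar; 5 mg mL−1 aqueous compound spotted at 35, 25, 10 and 5 μg with 1:1 water/methanol vehicle spot; 37 °C, 18 h; inhibition zone diameter measured by ruler.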

Candida albicans [19] = test: Antifungal activity against Candida albicans assessed as zone of inhibition incubated for 18 hrs by spot on lawn assay; format: functional, organism-based; method in brief: as §3
Staphylococcus aureus [20] = test: Antibacterial activity against Staphylococcus aureus assessed as zone of inhibition incubated for 18 hrs by spot on lawn assay; format: functional, organism-based; method in brief: as §3
Enterococcus faecalis [21] = test: Antibacterial activity against Enterococcus faecalis ATCC 29212 assessed as zone of inhibition incubated for 18 hrs by spot on lawn assay; format: functional, organism-based; method in brief: as §3

| Structure (SMILES) | MIC (Saccharomyces cerevisiae) [mg/L] | selectivity ratio [1] | selectivity ratio [2] | IC50 (Klebsiella pneumoniae) [mg/L] | MIC (Klebsiella pneumoniae) [mg/L] | IC50 (Staphylococcus aureus [3]) [mg/L] | MIC (Staphylococcus aureus [3]) [mg/L] | IC50 (Acinetobacter baumannii) [mg/L] | MIC (Acinetobacter baumannii) [mg/L] | selectivity ratio [4] | IC50 (Staphylococcus aureus [5]) [mg/L] | MIC (Staphylococcus aureus [5]) [mg/L] | IC50 (Enterococcus [6]) [mg/L] | MIC (Enterococcus [6]) [mg/L] | selectivity ratio [7] | IC50 (Pseudomonas aeruginosa) [mg/L] | MIC (Pseudomonas aeruginosa) [mg/L] | CC50 at 24 h [8] [mg/L] | selectivity ratio [9] | selectivity ratio [10] | other results |
| --- | --- | --- | --- | --- | --- | --- | --- | --- | --- | --- | --- | --- | --- | --- | --- | --- | --- | --- | --- | --- | --- |
| CCCCCCOC(=O)[C@H]1O[C@@H](n2ccc(N)nc2=O)C=C[C@@H]1NC(=O)C[C@@H](N)CCN(C)C(=N)N | 16 (≈ 31.6 µM) | 1.6 | 0.4 | 67.1 (≈ 132 µM) | 128 (≈ 253 µM) | 18 (≈ 35.5 µM) | 32 (≈ 63.2 µM) | 52.4 (≈ 103 µM) | 128 (≈ 253 µM) | 0.3 | 43.2 (≈ 85.3 µM) | 128 (≈ 253 µM) | 140 (≈ 276 µM) | 256 (≈ 505 µM) | 0.7 | 77.2 (≈ 152 µM) | > 128 | 18.4 (≈ 36.3 µM) | 0.3 | 0.1 | IC50 (Staphylococcus aureus [11]): 27.1 mg/L (≈ 53.5 µM); MIC (Staphylococcus aureus [11]): 64 mg/L (≈ 126 µM); IC50 (Enterococcus faecalis [12]): 11.4 mg/L (≈ 22.5 µM); MIC (Enterococcus faecalis [12]): 16 mg/L (≈ 31.6 µM); selectivity ratio [13]: 1; MIC (Candida albicans [14]): > 32 mg/L; selectivity ratio [15]: 0.2 |
| CCCOC(=O)[C@H]1O[C@@H](n2ccc(N)nc2=O)C=C[C@@H]1NC(=O)C[C@@H](N)CCN(C)C(=N)N | 32 (≈ 68.9 µM) | 1 | 0.6 | 60.1 (≈ 129 µM) | 128 (≈ 276 µM) | 20.6 (≈ 44.3 µM) | 32 (≈ 68.9 µM) | 42.3 (≈ 91.1 µM) | 128 (≈ 276 µM) | 0.2 | 15.8 (≈ 34 µM) | 32 (≈ 68.9 µM) | 23.6 (≈ 50.8 µM) | 128 (≈ 276 µM) | 0.7 | 61.6 (≈ 133 µM) | > 128 | 10.2 (≈ 22 µM) | 0.2 | 0.4 | Activity (Enterococcus [16]): Active; Activity (Staphylococcus aureus [17]): Active; Activity (Staphylococcus aureus [18]): Active; IC50 (Staphylococcus aureus [11]): 14.5 mg/L (≈ 31.2 µM); MIC (Staphylococcus aureus [11]): 32 mg/L (≈ 68.9 µM); Activity (Candida albicans [19]): inactive; IC50 (Enterococcus faecalis [12]): 10.5 mg/L (≈ 22.6 µM); MIC (Enterococcus faecalis [12]): 16 mg/L (≈ 34.4 µM); Activity (Staphylococcus aureus [20]): Active; selectivity ratio [13]: 0.5; MIC (Candida albicans [14]): > 256 mg/L; selectivity ratio [15]: 0.2; Activity (Enterococcus faecalis [21]): Active |
| CN(CC[C@H](N)CC(=O)N[C@H]1C=C[C@H](n2ccc(N)nc2=O)O[C@@H]1C(=O)OCc1ccccc1)C(=N)N | 128 (≈ 250 µM) | 1.2 | 0.7 | 58.8 (≈ 115 µM) | > 128 | 46.6 (≈ 90.9 µM) | 128 (≈ 250 µM) | 85.1 (≈ 166 µM) | > 128 | 0.2 | 23.3 (≈ 45.5 µM) | 32 (≈ 62.4 µM) | > 64 | 128 (≈ 250 µM) | 0.5 | 89.3 (≈ 174 µM) | > 128 | 17.4 (≈ 33.9 µM) | 0.3 | < 0.3 | IC50 (Staphylococcus aureus [11]): 33 mg/L (≈ 64.4 µM); MIC (Staphylococcus aureus [11]): 128 mg/L (≈ 250 µM); IC50 (Enterococcus faecalis [12]): 14.6 mg/L (≈ 28.5 µM); MIC (Enterococcus faecalis [12]): 16 mg/L (≈ 31.2 µM); selectivity ratio [13]: 0.4; MIC (Candida albicans [14]): > 128 mg/L; selectivity ratio [15]: 0.2 |
